Measurements pooled from the literature.
Protocols differ between the studies behind these lines.
Target: G protein-coupled receptor kinase 4 (GRK4, Homo sapiens, UniProt P32298)

`Cn1cc(-c2cccc(N3CCc4c(sc5c4CC(C)(C)C5)C3=O)c2CO)cc(Nc2ccncn2)c1=O` gave an inhibition of -4% (enzyme activity, inhibitor; 1 µM).
For `Cc1nn(C)cc1-c1nc2c(N3CCN(Cc4ccc(Cl)cc4)CC3)c(Cl)cnc2[nH]1`, the remaining binding was 41% (binding, competition with immobilised ligand; 1 µM).
`Nc1ncc(-c2nc(N3CCOCC3)nc(N3CCOCC3)n2)c(C(F)F)n1` gave a remaining binding of 74% (binding, competition with immobilised ligand; 10 µM).
`CC(C)(C)c1cc(C=C(C#N)C#N)cc(Br)c1O` gave a remaining activity of 101% (enzyme activity, inhibitor; 0.5 µM).
For `Cn1cc(-c2cc(F)cc(N3CCn4c(cc5c4CCCC5)C3=O)c2CO)cc(Nc2ccc(N3CCN(C4COC4)CC3)cn2)c1=O`, the inhibition was 12% (enzyme activity, inhibitor; 0.1 µM).
For `Cn1cncc1[C@@](O)(COc1ccc(C#N)cc1-c1ccc(OC(F)(F)F)cc1)c1ccc(C#N)cc1`, the remaining binding was 56% (cell-free assay, competition with immobilised ligand; 1 µM).
With `COc1ncccc1-c1cnn2ccc(N3CCN(C(=O)OC(C)C)CC3)nc12` the remaining binding was 70% (binding, competition with immobilised ligand; 1 µM).
For `N#CC1(c2ccccn2)CCN(Cc2cc(C(=O)O)c(=O)n3ccccc23)CC1`, the remaining binding was 68% (cell-free assay, competition with immobilised ligand; 1 µM).
For `O=c1[nH]c2ccccc2n1C1CCN(Cc2ccc(-c3[nH]c4cc5ncnc5cc4nc3-c3ccccc3)cc2)CC1`, the remaining signal was 104% (cell-free assay; 0.5 µM).
